Like-named read-outs stand apart in the source and are kept apart here.
Columns and labels:
Assay in all cases: MTT assay, cytotoxicity/growth inhibition
[1] = system: HCT-116 (colon carcinoma); type: cell-based; details: Homo sapiens; for inhibition at 20 µM: HCT-116, 48 h, read-out: Cytotoxic Activity (% Growth Inhibition); for IC50: HCT-116
How it was run: (§1)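 Cells were grown in RPMI (A549, HCT-116, PC-3) or DMEM (MCF-7) with 10% FBS at 37 °C and 5% CO2. Seeding per well was […] and PC-3 8 × 10^4 cells. […] MTT 250 μg/mL, 4 h; DMSO; A570; triplicate; mean ± SE.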

MCF-7 (breast carcinoma) = type: cell-based; details: Homo sapiens; for inhibition at 20 µM: MCF7, 48 h, read-out: Cytotoxic Activity (% Growth Inhibition); for IC50: MCF7
How it was run: as §1

A549 (lung carcinoma) = type: cell-based, human; details: for inhibition at 20 µM / IC50: Homo sapiens; for inhibition at 20 µM: A549, 48 h; for IC50: A549
How it was run: as §1

[2] = system: PC-3 (prostate carcinoma); type: cell-based; details: Homo sapiens; for inhibition at 20 µM: 48 h, read-out: Cytotoxic Activity (% Growth Inhibition)
How it was run: as §1

[3] = read-out: Cytotoxic Activity (% Growth Inhibition), A549, 20 μM concentration, MTT, 48 h

SMILES	inhibition at 20 µM [1] [%]	inhibition at 20 µM (MCF-7 (breast carcinoma)) [%]	inhibition at 20 µM (A549 (lung carcinoma); read-out: Cytotoxic Activity (% Growth Inhibition)) [%]	inhibition at 20 µM [2] [%]	IC50 [1] [µM]	IC50 (MCF-7 (breast carcinoma)) [µM]	IC50 (A549 (lung carcinoma)) [µM]	inhibition at 20 µM (A549 (lung carcinoma); [3]) [%]	IC50 [2] [µM]	potency relative to andrographolide (times / fold more potent) (A549 (lung carcinoma); A549, ratio of IC50 values)
C[C@@]12COC(c3ccccc3)O[C@@H]1CC[C@]1(C)C2CC=C(COC(=O)Cc2ccccc2)[C@H]1/C=C/C1=CCOC1=O (stereo partly drawn) [Compound 8o, ((4aR,6aR,7S,10bR)-6a,10b-Dimethyl-7-((E)-2-(2-oxo-2,5-dihydrofuran-3-yl)vinyl)-3-phenyl-4a,5,6,6a,7,10,10a,10b-octahydro-1H-naphtho[2,1-d][1,3]dioxin-8-yl)methyl 2-Phenylacetate]	24.97 ± 0.16	32.09 ± 0.08	20.13 ± 0.02	0						
C[C@@]12COC(c3ccccc3)O[C@@H]1CC[C@]1(C)C2CC=C(COC(=O)Cc2ccc(F)cc2)[C@H]1/C=C/C1=CCOC1=O (stereo partly drawn) [Compound 8p, ((4aR,6aR,7S,10bR)-6a,10b-Dimethyl-7-((E)-2-(2-oxo-2,5-dihydrofuran-3-yl)vinyl)-3-phenyl-4a,5,6,6a,7,10,10a,10b-octahydro-1H-naphtho[2,1-d][1,3]dioxin-8-yl)methyl 2-(4-Fluorophenyl)acetate]	20.6 ± 0.95	0		77 ± 0.86	> 20	> 20	> 20	17 ± 1.7	8	
C[C@@]12COC(c3ccccc3)O[C@@H]1CC[C@]1(C)C2CC=C(COC(=O)Cc2ccc(Cl)cc2)[C@H]1/C=C/C1=CCOC1=O (stereo partly drawn) [Compound 8q, ((4aR,6aR,7S,10bR)-6a,10b-Dimethyl-7-((E)-2-(2-oxo-2,5-dihydrofuran-3-yl)vinyl)-3-phenyl-4a,5,6,6a,7,10,10a,10b-octahydro-1H-naphtho[2,1-d][1,3]dioxin-8-yl)methyl 2-(4-Chlorophenyl)acetate]	36.1 ± 0.96	46 ± 0.72		39 ± 0.82				11 ± 1		
C[C@@]12COC(c3ccccc3)O[C@@H]1CC[C@]1(C)C2CC=C(COC(=O)Cc2ccc(I)cc2)[C@H]1/C=C/C1=CCOC1=O (stereo partly drawn) [Compound 8r, ((4aR,6aR,7S,10bR)-6a,10b-Dimethyl-7-((E)-2-(2-oxo-2,5-dihydrofuran-3-yl)vinyl)-3-phenyl-4a,5,6,6a,7,10,10a,10b-octahydro-1H-naphtho[2,1-d][1,3]dioxin-8-yl)methyl 2-(4-Iodophenyl)acetate]	22.1 ± 0.58	42 ± 0.69		77 ± 0.48	> 20	> 20	> 20	2.9 ± 0.69	5.8	
COc1ccc(CC(=O)OCC2=CCC3[C@]4(C)COC(c5ccccc5)O[C@@H]4CC[C@@]3(C)[C@@H]2/C=C/C2=CCOC2=O)cc1 (stereo partly drawn) [Compound 8s, ((4aR,6aR,7S,10bR)-6a,10b-Dimethyl-7-((E)-2-(2-oxo-2,5-dihydrofuran-3-yl)vinyl)-3-phenyl-4a,5,6,6a,7,10,10a,10b-octahydro-1H-naphtho[2,1-d][1,3]dioxin-8-yl)methyl 2-(4-Methoxyphenyl)acetate]	22.1 ± 0.44	54 ± 0.53		75 ± 0.93	> 20	16.9	6.6	78 ± 0.97	5.9	
Cc1ccc(CC(=O)OCC2=CCC3[C@]4(C)COC(c5ccccc5)O[C@@H]4CC[C@@]3(C)[C@@H]2/C=C/C2=CCOC2=O)cc1 (stereo partly drawn) [Compound 8t, ((4aR,6aR,7S,10bR)-6a,10b-Dimethyl-7-((E)-2-(2-oxo-2,5-dihydrofuran-3-yl)vinyl)-3-phenyl-4a,5,6,6a,7,10,10a,10b-octahydro-1H-naphtho[2,1-d][1,3]dioxin-8-yl)methyl 2-(p-Tolyl)acetate]	45.9 ± 0.86	27 ± 0.29		69.5 ± 0.74				48.9 ± 0.73		
COc1cc(CC(=O)OCC2=CCC3[C@]4(C)COC(c5ccccc5)O[C@@H]4CC[C@@]3(C)[C@@H]2/C=C/C2=CCOC2=O)cc(OC)c1OC (stereo partly drawn) [Compound 8u, ((4aR,6aR,7S,10bR)-6a,10b-Dimethyl-7-((E)-2-(2-oxo-2,5-dihydrofuran-3-yl)vinyl)-3-phenyl-4a,5,6,6a,7,10,10a,10b-octahydro-1H-naphtho[2,1-d][1,3]dioxin-8-yl)methyl 2-(3,4,5-Trimethoxyphenyl)acetate]	10.9 ± 0.99	43 ± 0.28		70.9 ± 0.41	> 20	> 20	5.4	72 ± 0.54	9	about 4
C[C@@]12COC(c3ccccc3)O[C@@H]1CC[C@]1(C)C2CC=C(COC(=O)Cc2ccc(Cl)c(Cl)c2)[C@H]1/C=C/C1=CCOC1=O (stereo partly drawn) [Compound 8v, ((4aR,6aR,7S,10bR)-6a,10b-Dimethyl-7-((E)-2-(2-oxo-2,5-dihydrofuran-3-yl)vinyl)-3-phenyl-4a,5,6,6a,7,10,10a,10b-octahydro-1H-naphtho[2,1-d][1,3]dioxin-8-yl)methyl 2-(3,4-Dichlorophenyl)acetate]	12.5 ± 0.78	34 ± 0.28		70.3 ± 0.54	> 20	> 20	> 20	41.6 ± 0.98	8.4	
CCCCCCCC(=O)OCC1=CCC2[C@]3(C)COC(c4ccccc4)O[C@@H]3CC[C@@]2(C)[C@@H]1/C=C/C1=CCOC1=O (stereo partly drawn) [Compound 8w, ((4aR,6aR,7S,10bR)-6a,10b-Dimethyl-7-((E)-2-(2-oxo-2,5-dihydrofuran-3-yl)vinyl)-3-phenyl-4a,5,6,6a,7,10,10a,10b-octahydro-1H-naphtho[2,1-d][1,3]dioxin-8-yl)methyl Octanoate]	40.5 ± 0.91	51 ± 0.96		49 ± 0.85	> 20	20	8.4	70.7 ± 0.73	> 20	
CCCCCCCCCC(=O)OCC1=CCC2[C@]3(C)COC(c4ccccc4)O[C@@H]3CC[C@@]2(C)[C@@H]1/C=C/C1=CCOC1=O (stereo partly drawn) [Compound 8x, ((4aR,6aR,7S,10bR)-6a,10b-Dimethyl-7-((E)-2-(2-oxo-2,5-dihydrofuran-3-yl)vinyl)-3-phenyl-4a,5,6,6a,7,10,10a,10b-octahydro-1H-naphtho[2,1-d][1,3]dioxin-8-yl)methyl Decanoate]	50.1 ± 0.4	45 ± 0.98		39 ± 0.24				49.7 ± 0.79		
CCCCCCCCCCCC(=O)OCC1=CCC2[C@]3(C)COC(c4ccccc4)O[C@@H]3CC[C@@]2(C)[C@@H]1/C=C/C1=CCOC1=O (stereo partly drawn) [Compound 8y, ((4aR,6aR,7S,10bR)-6a,10b-Dimethyl-7-((E)-2-(2-oxo-2,5-dihydrofuran-3-yl)vinyl)-3-phenyl-4a,5,6,6a,7,10,10a,10b-octahydro-1H-naphtho[2,1-d][1,3]dioxin-8-yl)methyl Dodecanoate]	40.1 ± 0.8	51 ± 0.35		32 ± 0.66	> 20	20	11	71 ± 0.77	> 20	
COc1cccc(C(=O)OCC2=CCC3[C@](C)(CO)[C@H](O)CC[C@@]3(C)[C@@H]2/C=C/C2=CCOC2=O)c1 (stereo partly drawn) [Compound 9b, ((1S,5R,6R,8aR)-6-Hydroxy-5-(hydroxymethyl)-5,8a-dimethyl-1-((E)-2-(2-oxo-2,5-dihydrofuran-3-yl)vinyl)-1,4,4a,5,6,7,8,8a-octahydronaphthalen-2-yl)methyl 3-Methoxybenzoate]	0	14.6 ± 0.09		7 ± 0.58				39.85 ± 0.26		
